The values below come from ChEMBL document CHEMBL3792370, “New pseudodimeric aurones as palm pocket inhibitors of Hepatitis C virus RNA-dependent RNA polymerase” (Eur J Med Chem, 2016).

Activity calls are given as the source filed them. No cut-off for these calls is given here. Where only a bound is given, the exact number is not on record here.

What is called EC50 is the concentration needed to bring the measured effect to its halfway point. A lower EC50 goes with greater potency. The IC50 is the concentration at which inhibition is half-maximal.

Data set [1] relates to Hepatitis C virus. Description: Antiviral activity against HCV genotype 2a/2a J6/JFH1 model infected in Huh7.5 cells after 72 hrs by luciferase reporter gene assay. Conditions: subtype 2a J6/JFH1, Huh7.5, 72 h. It is filed as functional, organism-based, Hepacivirus hominis. In a few lines:
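Huh7.5 cells were seeded at 10 000 cells/well and infected 24 h later with J6/JFH1 HCVcc, then incubated overnight at 37°C. Cells were washed and given increasing compound concentrations in medium with 1% DMSO for 72 h at 37°C. After a PBS wash, cells were lysed in Renilla lysis buffer and luciferase activity was read for 10 s.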
In general terms: Reporter assays use an easily measured gene product as a stand-in for the process of interest.

Data set [2] can be described thus: Inhibition of HCV J4 genotype 1b recombinant His-tagged NS5B truncated at 21 C-terminal expressed in Escherichia coli C41 (DE3) assessed as synthesis of […]. Details: species or system Hepatitis C virus isolate HC-J4.
Data set [3] has as its system HEK293. Nature of the data set: Cytotoxicity against HEK293 cells at 50 uM after 72 hrs by MTT assay. To be noted: human, hek293, 72 h. For orientation: Tetrazolium assays rely on reduction of a dye to a coloured formazan, in cell work by metabolically active cells.
Data set [4] has as its system Hepatitis C virus isolate HC-J4. Description: Inhibition of HCV J4 genotype 1b recombinant His-tagged NS5B truncated at 21 C-terminal H95Q mutant expressed in Escherichia coli C41 (DE3) assessed as synthesis of […].
A short description of data set [5]: Inhibition of HCV J4 genotype 1b recombinant His-tagged NS5B truncated at 21 C-terminal P495L mutant expressed in Escherichia coli C41 (DE3) assessed as synthesis of […]. The arrangement: species or system Hepatitis C virus isolate HC-J4.

Compound `O=C1/C(=C/c2ccc(OCC(COc3ccc(/C=C4\Oc5cc(O)cc(O)c5C4=O)cc3)CC3CCCCC3)cc2)Oc2cc(O)cc(O)c21` (stereo unspecified) came in with an EC50 in data set [1] of 90 µM. The IC50 in data set [2] stood at 1800 nM.

On to `CC(C)CC(COc1ccc(/C=C2\Oc3ccccc3C2=O)cc1)COc1ccc(/C=C2\Oc3ccccc3C2=O)cc1`, for which the EC50 in data set [1] was > 400 µM.

For the compound `COc1cc(OC)c2c(c1)O/C(=C\c1cccc(/C=C3\Oc4cc(OC)cc(OC)c4C3=O)c1)C2=O`, in data set [3], the Activity entry is “Non-toxic”.

On to `O=C1/C(=C/c2ccc(OCC(COc3ccc(/C=C4\Oc5cc(O)cc(O)c5C4=O)cc3)C3CCCC3)cc2)Oc2cc(O)cc(O)c21` (stereo unspecified), for which the IC50 in data set [2] was determined as 1900 nM.

Compound `COc1c(-c2ccc3cc(NS(C)(=O)=O)ccc3c2)cc(-n2ccc(=O)[nH]c2=O)cc1C(C)(C)C` [DASABUVIR] displayed an EC50 in data set [1] of 9.1 µM. The IC50 in data set [2] came to 600 nM.

On to `O=C1/C(=C/c2ccc(-c3cccc(/C=C4\Oc5cc(O)cc(O)c5C4=O)c3)cc2)Oc2cc(O)cc(O)c21`, for which the IC50 in data set [2] is 3100 nM.

Consider `O=C1/C(=C/c2cccc(/C=C3\Oc4cc(O)cc(O)c4C3=O)c2)Oc2cc(O)cc(O)c21`, for which the IC50 in data set [2] was found to be 3600 nM.

`O=C1/C(=C/c2ccc(/C=C3\Oc4cc(O)cc(O)c4C3=O)cc2)Oc2cc(O)cc(O)c21`: the EC50 in data set [1] was 202 µM. Further, the Activity entry in data set [3] was “Non-toxic”. Besides, the outcome in data set [4] was inactive. For the same compound, the figures for the IC50 in data set [2] and in data set [5] were 1300 nM and 1500 nM, respectively.

Compound `O=C1/C(=C/c2ccc(OCCCOc3ccc(/C=C4\Oc5cc(O)cc(O)c5C4=O)cc3)cc2)Oc2cc(O)cc(O)c21` displayed an EC50 in data set [1] of 214 µM. The IC50 in data set [2] worked out at 1500 nM.

As to `O=C1/C(=C/c2ccc(OCC(COc3ccc(/C=C4\Oc5cc(O)cc(O)c5C4=O)cc3)C3CCCCC3)cc2)Oc2cc(O)cc(O)c21` (stereo unspecified), in data set [1], it took 42 µM to reach a half-maximal effect (EC50). Besides, the IC50 in data set [2] worked out at 2000 nM.

In data set [1], `CC(C)CC(COc1ccc(/C=C2\Oc3cc(O)cc(O)c3C2=O)cc1)COc1ccc(/C=C2\Oc3cc(O)cc(O)c3C2=O)cc1` returned an EC50 of 76 µM. Besides, in data set [2], the IC50 turned out to be 1900 nM.

As to `O=C1/C(=C/c2ccc(-c3ccccc3/C=C3\Oc4cc(O)cc(O)c4C3=O)cc2)Oc2cc(O)cc(O)c21`, the IC50 in data set [2] came out at 6000 nM.
